# Most compounds without a hit are left out; they make up all but 1.1% or so of the library.
# Keap1 Nrf2 FP: disrupts human Keap1 binding to Nrf2 peptide; Q14145; Keap1 Kelch-Nrf2 peptide fluorescence polarization, 1536-well; inhibition, % at 9.4 µM; 0.15% of 340,000 active; AID 504523; in the data active = inhibition above about 12%;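 note: human Keap1 Kelch domain with fluorescein labeled Nrf2 9mer peptide probe; 0% = neutral control wells and 100% = peptide positive control; higher means more block of Keap1 binding to Nrf2 peptide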
# Target sequence (Q14145 whole entry, looked up, the tested form may be a part): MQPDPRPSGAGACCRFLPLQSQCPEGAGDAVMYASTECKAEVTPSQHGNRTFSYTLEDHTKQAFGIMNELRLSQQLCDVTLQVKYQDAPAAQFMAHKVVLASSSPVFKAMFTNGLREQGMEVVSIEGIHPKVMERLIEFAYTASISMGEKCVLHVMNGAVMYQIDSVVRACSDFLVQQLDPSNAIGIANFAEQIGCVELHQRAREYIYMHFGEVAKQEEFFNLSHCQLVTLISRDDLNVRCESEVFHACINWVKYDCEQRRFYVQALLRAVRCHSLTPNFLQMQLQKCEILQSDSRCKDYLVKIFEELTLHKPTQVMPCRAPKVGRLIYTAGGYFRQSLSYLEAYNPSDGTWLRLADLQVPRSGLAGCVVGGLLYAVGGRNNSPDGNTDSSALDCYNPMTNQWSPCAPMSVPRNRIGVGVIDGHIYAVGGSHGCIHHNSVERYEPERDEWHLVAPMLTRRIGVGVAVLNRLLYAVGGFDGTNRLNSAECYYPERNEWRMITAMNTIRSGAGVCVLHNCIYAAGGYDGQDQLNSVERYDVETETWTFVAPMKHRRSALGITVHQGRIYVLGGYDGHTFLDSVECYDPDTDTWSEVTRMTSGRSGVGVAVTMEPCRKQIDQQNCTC
# miR122 inh: inhibitors of miR-122 in Huh7 cells | 0.3% of 340,000 active | activation (reporter increase), % at 12.5 µM | Huh7 miR-122 Renilla luciferase sensor, 48 h; neutral wells = 0, positive control = 100 | AID 602342;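 active = mean replicate activation score at least 90 and every replicate individually at or above 90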;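 note: higher luciferase means less miR-122 activity so hits act as miR-122 inhibitors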
# CAL PDZ FP-1: human CAL PDZ-peptide interaction inhibition; purified CAL PDZ, TMR-peptide fluorescence polarization, 1 h; 0.02% of 330,000 active; inhibition, % at 20 µM;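 active = highest replicate inhibition of at least 40%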;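 note: plate controls were DMSO neutral control wells for no effect and unlabeled competitor peptide control wells for full effect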
#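 System: tagged CAL PDZ domain. Schedule: 1 h room-temperature incubation prior to read. Signal: fluorescence polarization (mP). Measure: percent inhibition from loss of millipolarization.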
# CAL PDZ FP-2: blocks peptide binding to the human CAL PDZ domain; Q9HD26; purified CAL PDZ, TMR-peptide fluorescence polarization, 1 h; inhibition, % at 24.9 µM; 0.92% of 300,000 active; AID 602252;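 active = mean inhibition of at least 30% with at least half of replicates also reaching 30%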;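 note: 0% = DMSO neutral control and 100% = excess unlabeled competitor peptide PRC23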
# LANA DNA inh: KSHV C-LANA DNA binding inhibition; inhibition, % at 9 µM; 0.078% of 340,000 active; MBP-C-LANA/FAM-LBS DNA binding, fluorescence polarization;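 active = highest replicate inhibition at or above 60% at 9 µM, even if other replicates fall short; inactive = all replicates below 60% inhibition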;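 note: 0% = neutral control wells and 100% = 4 µM acridine orange control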
# An asterisk follows results filed as active; / = no result shown; + = active, no number; [ ] = dose if it differs, or a comment.
SMILES,Keap1 Nrf2 FP,miR122 inh,CAL PDZ FP-1,CAL PDZ FP-2,LANA DNA inh
COCC(=O)N(C)C[C@@H]1Oc2cc(C#CC3CCCC3)ccc2S(=O)(=O)N([C@H](C)CO)C[C@@H]1C,/,2.8[16.7 µM],/,/,/
CO[C@@H]1CN(C)C(=O)c2ccc(NS(=O)(=O)c3ccccc3Cl)cc2OC[C@H](C)NC[C@@H]1C,/,11.1[16.7 µM],/,/,/
Cc1cc(NC(=O)CCN2C(=O)C3C4CCC(C4)C3C2=O)cc(C)c1Br (configuration not stated),-1.5,5.8,-2.2,-2.6,-0.1
CCc1ccc(-c2cc(C)no2)cc1S(=O)(=O)NCc1ccco1,-4.0,159.3*,-1.8,-2.2,1.4
COc1ccc(C(CNC(=O)COc2ccc(-c3ccccc3)cc2)N2CCOCC2)cc1 (configuration not stated),-3.8,-7.3,-2.6,-2.4,-1.3
Cc1cc(NC(=O)CSc2nnc(-c3ccncc3)n2Cc2ccccc2)n(-c2ccccc2)n1,-4.2,-3.4,-0.4,5.9,1.7
NCC[C@H]1CC[C@@H](NC(=O)C2CCCC2)[C@H](CO)O1,/,0.2[16.7 µM],/,/,/
Cc1ccccc1C(=O)NNC(=S)NC(=O)c1ccc(Cl)cc1Cl,1.9,/,-2.4,-3.5,0.9
COc1ccc(NS(=O)(=O)c2cc(NC(=O)c3cnccn3)ccc2N2CCCC2)cc1,5.3,104.1*,-0.8,-3.3,0.8
COc1cc(S(=O)(=O)NC2CCCC2)c(OC)cc1Cl,0.1,293.1*,-0.6,-6.6,0.1
Cc1ccc(C(=O)N/N=C\c2ccccn2)cn1,-2.4,/,-0.8,+,-1.3
CC(C)CCn1c(N2CCCC2)nc2c1c(=O)[nH]c(=O)n2C,-1.9,/,0.4,-1.2,1.4
Cc1cc(NS(=O)(=O)c2ccc(NC(=S)NC(=O)c3cccc(S(=O)(=O)N(C)C)c3)cc2)no1,0.4,-1.3,-2.7,52.2*,0.5
Cc1nc(-c2ccc(NC(=O)Cc3ccccc3)cc2)cs1,-9.7,-9.8,/,66.2*,-1.5
C[C@H](CO)N1C[C@H](C)[C@H](CN(C)C(=O)Cc2ccncc2)Oc2ncc(C#CC3(O)CCCC3)cc2C1=O,/,-2.7[16.7 µM],/,/,/
CCOC(=O)c1ccc(-n2ccnc2)c(NC(=O)c2ccc(C(C)(C)C)cc2)c1,-3.3,-5.8,0.5,-3.5,0.5
COc1ccc(NC(C)=O)cc1NC(=O)c1ccc(C#N)cc1,-4.7,0.6,-1.9,30.7*,4.1
C[C@@H](NC(=O)C[C@@H]1C[C@H]2c3cc(NC(=O)CN(C)C)ccc3O[C@H]2[C@@H](CO)O1)c1ccccc1,/,-2.2[16.7 µM],/,/,/
CCCN(CC(=O)Nc1cc(Cl)ccc1Cl)C(=O)c1ccccn1,-2.9,-4.8,-6.2,6.3,-3.1
CC1=CC(C)(C)Nc2ccc(OC(=O)C(Cc3ccccc3)N3C(=O)c4ccccc4C3=O)cc21 (configuration not stated),-4.1,-5.1,-1.3,67.9*,-0.4
COc1cc([N+](=O)[O-])cc(/C=N/NC(=O)Cn2cncn2)c1O,-2.6,-17.8,-0.1,48.3*,-2.0
CCOC(=O)c1cc(S(=O)(=O)NCCc2ccccc2)cn1C,1.6,113.9*,-2.7,-5.8,-1.2
CC1CCCCC1NC(=S)Nc1ccc(SC(F)F)cc1 (configuration not stated),1.6,114.8*,-0.3,9.4,-0.9
COc1ccc(OC)c(S(=O)(=O)Nc2cc3c4c(c2)CCC(=O)N4CCC3)c1,-7.6,138.4*,-0.2,2.2,-0.1
Cc1cc(C)c(NC(=O)COC(=O)C2CCC2)c(Cl)c1,-5.1,/,-2.2,-1.2,-0.8
SMILES,Keap1 Nrf2 FP,miR122 inh,CAL PDZ FP-1,CAL PDZ FP-2,LANA DNA inh
COc1ccc(N/N=C(/C#N)S(=O)(=O)c2nsc(C)c2C#N)cc1,-3.1,6.6,0.3,-2.1,-0.2
COc1ccc(S(=O)(=O)NC2CC3CCC2C3)cc1 (configuration not stated),-6.3,40.9,-0.3,-3.4,0.7
O=C1CSC(=S)N1Nc1ccccc1,-2.3,-6.0,28.3,52.6*,-1.5
COc1ccc(CNCc2c(O)c(Cl)cc3c(C)c(C)c(=O)oc23)c(OC)c1,-1.7,-1.9,-0.5,31.6*,-1.2
CCSc1ccccc1C(=O)NCCc1ccccc1,-1.4,/,-0.4,45.5*,-1.4
C[C@@H]1CN([C@@H](C)CO)C(=O)c2cc(NC(=O)C3CC3)ccc2O[C@@H]1CN(C)C(=O)Nc1ccc2c(c1)OCO2,/,0.5[16.7 µM],/,/,/
CCc1ccc(Nc2c([N+](=O)[O-])c(=O)oc3ccccc23)cc1,1.4,/,-1.2,-0.8,-0.9
C[C@H]1CN([C@@H](C)CO)S(=O)(=O)c2ccc(-c3ccccc3)cc2O[C@@H]1CN(C)Cc1ccncc1,/,-0.3[16.7 µM],/,/,/
Cc1noc(C)c1S(=O)(=O)Nc1ccc2c(c1)CC(=O)N([C@@H](C)CO)C[C@H](C)[C@@H](CN(C)S(=O)(=O)c1ccc(F)cc1)O2,/,-3.1[16.7 µM],/,/,/
CC(=O)NC12CC3CC(C1)CC(C(=O)Nc1cccc(S(=O)(=O)N4CCCCCC4)c1)(C3)C2,0.4,-9.5,-1.9,193.7*,-0.3
Cc1ccc(S(=O)(=O)NC23CC4CC(CC(C4)C2)C3)cc1,0.1,106.4*,-1.3,/,-0.4
O=[N+]([O-])c1ccc(-c2nc(Nc3cccc(O)c3)c3ccccc3n2)cc1,2.8,-6.0,/,78.5*,1.0
O=C(NCCCN1CCOCC1)c1ccc2c(c1)N(Cc1cccc(Cl)c1)C(=O)c1ccccc1S2=O (configuration not stated),2.3,3.1,-0.9,37.4*,-2.1
CO[C@H]1CN(C)C(=O)c2ccc(NC(C)=O)cc2OC[C@H](C)N(C(=O)c2ccncc2)C[C@H]1C,/,3.7[16.7 µM],/,/,/
Cc1ccccc1NC(=O)CN1C(=O)NC(C)(c2ccc3c(c2)OCO3)C1=O (configuration not stated),-7.7,-0.5,0.0,-4.4,-0.7
COc1ccc(OCC(=O)Nc2nc3c(s2)CCCC3)cc1,1.5,-3.9,-2.4,71.8*,1.6
CSc1cccc(CN2CCCC(CNC(=O)c3ccco3)C2)c1 (configuration not stated),2.2,0.0,-0.8,146.4*,1.5
CCN(CCn1cccn1)C(=O)c1cc(COc2ccc(F)c(F)c2)on1,-1.6,-3.0,0.0,56.8*,0.4
CCN1CC2=C(OC(N)=C(C#N)C2c2cccs2)/C(=C/c2cccs2)C1 (configuration not stated),-19.8,-7.9,-0.3,43.4*,-1.6
COC(=O)c1sc(-c2ccc(Cl)cc2)cc1N,3.4,-2.9,-0.1,55.1*,2.0
C[C@H](CO)N1C[C@H](C)[C@H](CN(C)C(=O)Nc2ccc(F)cc2)Oc2c(NC(=O)c3nc4ccccc4s3)cccc2C1=O,/,-1.7[16.7 µM],/,/,/
CN1CC(c2ccccc2)C2(SC(=S)N(Cc3ccco3)C2=O)C12C(=O)Nc1ccccc12 (configuration not stated),-0.1,-2.2,/,9.0,0.4
COc1cccc(S(=O)(=O)N(C)C[C@@H]2OCc3cn(nn3)CCCC(=O)N([C@H](C)CO)C[C@@H]2C)c1,/,-3.9[16.7 µM],/,/,/
COc1ccccc1CN(C)C(=O)c1cc(-c2cc(OC)c(OC)c(OC)c2)nc2ccccc12,-0.8,/,-1.7,58.0*,-1.2
COc1ccc(C)cc1S(=O)(=O)NC1CCCCC1C (configuration not stated),-1.5,132.5*,/,-2.8,0.9
O=C(NNS(=O)(=O)c1ccccc1)c1ccccc1-n1cccc1,-0.3,-2.2,-1.0,41.4*,-1.4
CCOC(=O)c1ccc(-c2ccc(C=O)o2)cc1,1.6,/,-1.1,64.1*,0.8
CCCNC(=O)Nc1ccc2c(c1)C(=O)N(C)[C@H]1CC[C@H](CC(=O)NC3CCC3)O[C@@H]1CO2,/,4.4[16.7 µM],/,/,/
CC(=O)c1cccc(NC(=S)Nc2cccc3ccccc23)c1,-1.0,31.0,-2.3,-4.5,-0.5
CCCN1C(=O)N(C)C(N(O)C(=O)NC)C1(C)C (configuration not stated),3.3,-1.8,0.1,38.6*,-0.3
